CTSL1 counter: counter-screen for PFM18AAP inhibitors: inhibitors of F. hepatica cathepsin L1; 0.49% of 300,000 active; recombinant F. hepatica cathepsin L1, Z-Leu-Arg-MCA fluorescence; AID 1906; inhibition, % at 5.96 µM;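 active = inhibition above the mean of all tested compounds plus 3 SD, set per screening campaign, cut at about 17% in these data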;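 also: 0% = plate median of test compound wells and 100% = 1 µM Z-Phe-Ala-diazomethylketone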
IMP-1 inh: inhibitors of Pseudomonas aeruginosa IMP-1 metallo-beta-lactamase; purified IMP-1, nitrocefin hydrolysis, epi-absorbance fluorescence; inhibition, % at 5.6 µM; 0.45% of 290,000 active;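 active = inhibition above the mean plus 3 SD of all compounds in the same screening run, cut at about 4.5% in these data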;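 also: 0% = IMP-1 with DMSO and 100% = DMSO wells lacking enzyme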
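System: purified IMP-1 / Input: IMP-1 dispensed at 0.2 nM / Medium: 50 mM HEPES pH 7.1, 50 µM ZnSO4, 0.05% Brij 35 / Timing: 15 min enzyme–compound preincubation, then 25 min nitrocefin reaction, 25 °C / Technique: plate fluorescence quenching by hydrolysis product, ex 480/em 530 nm / Repeats: singlicate testing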
VIM-2 inh: blocks Pseudomonas aeruginosa VIM-2 metallo-beta-lactamase; 0.89% of 290,000 active; AID 1527; inhibition, % at 5.6 µM; purified VIM-2, nitrocefin hydrolysis, epi-absorbance fluorescence;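 active = inhibition above the mean of all tested compounds plus 3 SD, cutoff set per screening run, cut at about 7.5% in these data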;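 also: red hydrolysis product quenches plate fluorescence so inhibitors raise well fluorescence; 0% = enzyme with DMSO and 100% = DMSO without enzyme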
PfM18AAP inh: PfM18AAP enzyme inhibition | AID 1822 | recombinant PfM18AAP, H-Glu-NHMec fluorogenic cleavage | 1.2% of 290,000 active | inhibition, % at 7.35 µM;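 active = inhibition above the campaign mean inhibition over all tested compounds plus 3 SD, cut at about 28% in these data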;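 also: 0% = plate median of test compound wells and 100% = 2 mM ZnCl2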
* hit, by the source's call. The list is not random: actives were taken first. Their share in the collection is about 2.7%.

CCCCN(CC)CCNC(=O)c1cc2c(=O)[nH]c3ccccc3c2s1 was read as CTSL1 counter -1, IMP-1 inh -4, VIM-2 inh 7 and PfM18AAP inh 5.
For O=C(CCc1nnc(C2(c3ccc(Cl)cc3)CCC2)o1)NCCCn1cccn1 the results were CTSL1 counter -1, IMP-1 inh -1, VIM-2 inh -3 and PfM18AAP inh -4.
`O=C(N/N=C/c1cc(Br)c(Br)o1)c1cccnc1` gave CTSL1 counter 11, IMP-1 inh -2, VIM-2 inh -3 and PfM18AAP inh 2.
For Cc1cccn2c(=O)c(/C=C(\C#N)C(=O)NC3CCS(=O)(=O)C3)c(N3CCC(C)CC3)nc12 (configuration not stated) the results were CTSL1 counter 17*, IMP-1 inh -2, VIM-2 inh -1 and PfM18AAP inh -8.
Screening OCCC1CN(Cc2cccn2-c2ccccn2)CCN1C1CCCCC1 (configuration not stated) returned CTSL1 counter 74*, IMP-1 inh -3, VIM-2 inh -1 and PfM18AAP inh 4.
`O=C(CN(c1cccc([N+](=O)[O-])c1)S(=O)(=O)c1ccccc1)N(Cc1ccccc1)Cc1ccccc1` gave CTSL1 counter 18*, IMP-1 inh -4, VIM-2 inh -4 and PfM18AAP inh -5.
N#CC1=C(N)N(c2ccccc2)C2=C(C(=O)CCC2)C1c1cccs1 (configuration not stated) was read as CTSL1 counter 6, IMP-1 inh -2, VIM-2 inh -6 and PfM18AAP inh 29*.
Screening CCN(CC(=O)Nc1c(F)cccc1F)C(=O)c1cc(C)nc2ccccc12 returned CTSL1 counter 2.
O=C1CCCC2=C1Sc1ccc(Cl)cc1N2 was read as CTSL1 counter 7, IMP-1 inh 2, VIM-2 inh 0 and PfM18AAP inh 30*.
`CCCCN(C(=O)c1ccccc1Br)C1CCS(=O)(=O)C1` (configuration not stated) gave CTSL1 counter -3.
CCC(C)C(NC(=O)c1ccccc1NC(=O)c1ccc(OC)cc1)C(=O)NCc1ccco1 (configuration not stated) was read as CTSL1 counter 45*, IMP-1 inh -5, VIM-2 inh -3 and PfM18AAP inh -1.
For N#Cc1c(N2CCCC(O)C2)nc(N)c2c(N)nc3c(c12)CC(=O)N3C12CC3CC(CC(C3)C1)C2 (configuration not stated) the results were CTSL1 counter 25*, IMP-1 inh -2, VIM-2 inh -2 and PfM18AAP inh 6.
Screening O=C(COc1ccc(Cl)cc1Cl)NCCCn1ccnc1 returned CTSL1 counter -2, IMP-1 inh -2, VIM-2 inh -2 and PfM18AAP inh 0.
`CCOc1ccc(N2C(=O)C(Cl)=C(N3CCOCC3)C2=O)cc1` gave CTSL1 counter 12, IMP-1 inh -6, VIM-2 inh -2 and PfM18AAP inh 29*.
For COc1ccc2c(c1)c(/C=C/c1cc[n+](C)cc1)cn2C the results were CTSL1 counter 5, IMP-1 inh -1, VIM-2 inh 9.7* and PfM18AAP inh 4.
O=C(CN1C(=O)COc2ccccc21)NC1CCCC1 was read as CTSL1 counter -5, IMP-1 inh -2, VIM-2 inh 0 and PfM18AAP inh -2.
For CN(C(=O)COc1ccc(-c2nnco2)cc1)C1CCS(=O)(=O)C1 (configuration not stated) the results were CTSL1 counter -2.
`NC(=S)N/N=C/c1c[nH]c2ccc(OCc3ccccc3)cc12` gave CTSL1 counter 55*, IMP-1 inh -5, VIM-2 inh -2 and PfM18AAP inh 27.
Screening Cc1cc(C)n(-c2cc(-n3nc(C)cc3C)ncn2)n1 returned CTSL1 counter 1, IMP-1 inh -2, VIM-2 inh -2 and PfM18AAP inh -8.
`Cc1ccc(C2=NOC(C)(c3nnc(Cc4ccccc4)o3)C2)cc1` (configuration not stated) gave CTSL1 counter -2.
For COc1cc(/C=C2/SC(=S)N(CC(=O)O)C2=O)ccc1OCC(=O)Nc1ccc(C)c(C)c1 the results were CTSL1 counter 4, IMP-1 inh 7.5*, VIM-2 inh -1 and PfM18AAP inh 4.
Screening COc1cccc(CSc2nc(N)cc(N)n2)c1 returned CTSL1 counter 4, IMP-1 inh 2, VIM-2 inh 2 and PfM18AAP inh -15.
For CCOc1ccc(NS(=O)(=O)c2ccc(NS(=O)(=O)c3ccc(SC)cc3)cc2)cc1 the results were CTSL1 counter -2, IMP-1 inh -5, VIM-2 inh 3 and PfM18AAP inh -2.
For CCC(=O)/C=C1\Sc2ccc(OC)cc2N1CCO the results were CTSL1 counter 4, IMP-1 inh -4, VIM-2 inh -4 and PfM18AAP inh 30*.
For CCN1CCN(C(=O)C2=C(C(=O)O)CCCC2)CC1 the results were CTSL1 counter 3, IMP-1 inh 13*, VIM-2 inh 6 and PfM18AAP inh -4.
Screening COc1ccc(NC(=O)CN(C)C(=O)Cc2ccsc2)cc1 returned CTSL1 counter -10, IMP-1 inh 5.0*, VIM-2 inh 1 and PfM18AAP inh 14.
For Cc1ccc(N2C(=O)c3ccccc3C2C(=O)c2ccc(O)cc2O)cc1 (configuration not stated) the results were CTSL1 counter 10, IMP-1 inh -2, VIM-2 inh 1 and PfM18AAP inh 30*.
`CCOC(=O)/C=C/C(=O)Nc1cccc([N+](=O)[O-])c1` gave CTSL1 counter 18*, IMP-1 inh 0, VIM-2 inh -4 and PfM18AAP inh -15.
CCCCNC(=O)CSc1nnc(Cc2ccccc2)n1CC was read as CTSL1 counter 4, IMP-1 inh 4.5*, VIM-2 inh -1 and PfM18AAP inh -9.
Cc1ccc(N=Cc2cc(Cc3ccccc3Cl)cc([N+](=O)[O-])c2O)c(O)c1 was read as CTSL1 counter -3, IMP-1 inh 6.3*, VIM-2 inh -2 and PfM18AAP inh 13.
`Cc1oc2c(cc(NS(=O)(=O)c3ccc(C(C)C)cc3)c3ccccc32)c1C(=O)O` gave CTSL1 counter -5, IMP-1 inh 8.9*, VIM-2 inh 2 and PfM18AAP inh 7.
For O=C(CSc1ncn[nH]1)N1CCOCC1 the results were CTSL1 counter 60*, IMP-1 inh -1, VIM-2 inh 1 and PfM18AAP inh 20.
CSc1ccc(S(=O)(=O)N2CCC(C(=O)N3CCc4ccccc4C3)CC2)cc1 was read as CTSL1 counter 19*, IMP-1 inh -3, VIM-2 inh -2 and PfM18AAP inh 4.
`O=c1c2cnn(-c3ccccc3Cl)c2ncn1Cc1cccnc1` gave CTSL1 counter -3, IMP-1 inh 0, VIM-2 inh -3 and PfM18AAP inh -1.
For NS(=O)(=O)c1ccc(NC(=S)Nc2cc(Cl)c(Cl)cc2Cl)cc1 the results were CTSL1 counter 2, IMP-1 inh -4, VIM-2 inh 2 and PfM18AAP inh -9.
`Cc1cccn2c(=O)c3cc(C(=O)NCCN4CCOCC4)c(=N)n(CCN4CCOCC4)c3nc12` gave CTSL1 counter 2, IMP-1 inh 0, VIM-2 inh 11* and PfM18AAP inh 17.
COc1ccc(CCNc2nc(C)nc3c2oc2ccccc23)cc1OC was read as CTSL1 counter -4, IMP-1 inh -3, VIM-2 inh 5 and PfM18AAP inh -2.
